Results as given in ChEMBL document CHEMBL3774381, “Discovery of Novel and Orally Bioavailable Inhibitors of PI3 Kinase Based on Indazole Substituted Morpholino-Triazines” (ACS Med Chem Lett, 2015).

Key:
[1] = molecular target: Phosphatidylinositol 4,5-bisphosphate 3-kinase catalytic subunit alpha isoform (Homo sapiens, UniProt P42336); assay: Inhibition of human recombinant PI3K-alpha using phosphatidylinositol biphosphate as substrate preincubated for 15 mins followed by substrate addition measured after 60 mins by HTRF assay
Phosphatidylinositol 4,5-bisphosphate 3-kinase catalytic subunit alpha isoform, sequence (P42336 whole entry, canonical isoform): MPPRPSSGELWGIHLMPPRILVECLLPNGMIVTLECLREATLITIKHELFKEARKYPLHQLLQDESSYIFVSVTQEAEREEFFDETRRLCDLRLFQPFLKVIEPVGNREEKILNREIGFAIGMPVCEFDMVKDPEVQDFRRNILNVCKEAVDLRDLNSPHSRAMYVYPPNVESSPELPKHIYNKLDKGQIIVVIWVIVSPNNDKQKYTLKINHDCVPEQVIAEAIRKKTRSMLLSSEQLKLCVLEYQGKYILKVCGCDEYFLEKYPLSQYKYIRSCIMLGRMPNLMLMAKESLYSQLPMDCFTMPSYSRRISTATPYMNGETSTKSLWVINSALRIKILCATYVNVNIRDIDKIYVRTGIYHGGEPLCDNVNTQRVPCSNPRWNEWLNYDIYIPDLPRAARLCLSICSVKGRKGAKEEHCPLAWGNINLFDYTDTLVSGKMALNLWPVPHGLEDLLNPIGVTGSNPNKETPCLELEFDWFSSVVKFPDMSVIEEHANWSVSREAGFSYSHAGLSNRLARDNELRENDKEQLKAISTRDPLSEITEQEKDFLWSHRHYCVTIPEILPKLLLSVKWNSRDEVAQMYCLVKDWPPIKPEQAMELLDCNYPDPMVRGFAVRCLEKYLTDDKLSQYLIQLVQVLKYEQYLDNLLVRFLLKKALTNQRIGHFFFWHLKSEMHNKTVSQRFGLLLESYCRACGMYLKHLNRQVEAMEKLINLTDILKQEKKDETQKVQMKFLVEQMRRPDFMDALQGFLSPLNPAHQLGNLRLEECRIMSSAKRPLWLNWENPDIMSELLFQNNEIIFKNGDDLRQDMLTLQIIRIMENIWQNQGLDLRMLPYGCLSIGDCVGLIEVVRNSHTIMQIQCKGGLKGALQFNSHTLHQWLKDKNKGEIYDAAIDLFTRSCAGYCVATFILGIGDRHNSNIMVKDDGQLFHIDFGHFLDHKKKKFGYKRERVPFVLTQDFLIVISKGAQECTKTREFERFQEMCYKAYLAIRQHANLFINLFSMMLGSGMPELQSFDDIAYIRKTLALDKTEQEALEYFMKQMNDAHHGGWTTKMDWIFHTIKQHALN

A2780 = assay: Antiproliferative activity against human A2780 cells assessed as reduction in cell viability after 48 hrs by MTT assay; format: functional, cell-based; conditions: A2780, 48 h
Outline: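 Cellular EC50 was determined in the A2780 ovarian cancer line, with a coefficient of variation below 5%.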

Cytochrome P450 2C19 [2] = molecular target: T1, Cytochrome P450 2C19 (Homo sapiens, UniProt P33261); assay: Inhibition of CYP2C19 (unknown origin) at 10 uM; format: ADME
T1 sequence (P33261 whole entry): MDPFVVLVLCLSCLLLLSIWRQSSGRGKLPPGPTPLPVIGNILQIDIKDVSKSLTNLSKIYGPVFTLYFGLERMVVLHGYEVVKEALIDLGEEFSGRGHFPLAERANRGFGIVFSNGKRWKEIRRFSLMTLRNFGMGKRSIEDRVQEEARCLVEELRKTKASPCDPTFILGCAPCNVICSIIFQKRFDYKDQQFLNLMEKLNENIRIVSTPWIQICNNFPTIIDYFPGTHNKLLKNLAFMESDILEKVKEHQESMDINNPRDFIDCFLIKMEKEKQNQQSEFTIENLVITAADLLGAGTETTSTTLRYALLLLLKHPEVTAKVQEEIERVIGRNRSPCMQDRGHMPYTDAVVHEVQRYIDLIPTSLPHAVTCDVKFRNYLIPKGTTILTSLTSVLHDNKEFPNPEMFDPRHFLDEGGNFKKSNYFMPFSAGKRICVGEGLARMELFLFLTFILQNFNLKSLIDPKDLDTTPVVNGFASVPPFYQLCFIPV
Outline: (§1)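 Inhibition of CYP3A4, CYP2C19 and CYP2D6 activity was screened with test compound at 10 μM.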

[3] = Metabolic stability in mouse liver microsomes assessed as parent compound remaining at 10 uM after 2 hrs by HPLC analysis in presence of NADPH; format: ADME; conditions: read-out: Stability
Outline: (§2)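 Compound was incubated with isolated human, dog or mouse liver microsomes for 2 h. Parent concentration was followed by HPLC at 0, 0.5, 1 and 2 h, and the 2 h value is reported as remaining parent.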

[4] = Metabolic stability in human liver microsomes assessed as parent compound remaining at 10 uM after 2 hrs by HPLC analysis in presence of NADPH; format: ADME; conditions: read-out: Stability; outline: as §2
Cytochrome P450 2D6 [5] = molecular target: T2, Cytochrome P450 2D6 (Homo sapiens, UniProt P10635); assay: Inhibition of CYP2D6 (unknown origin); format: ADME; outline: as §1
T2 sequence (P10635 whole entry): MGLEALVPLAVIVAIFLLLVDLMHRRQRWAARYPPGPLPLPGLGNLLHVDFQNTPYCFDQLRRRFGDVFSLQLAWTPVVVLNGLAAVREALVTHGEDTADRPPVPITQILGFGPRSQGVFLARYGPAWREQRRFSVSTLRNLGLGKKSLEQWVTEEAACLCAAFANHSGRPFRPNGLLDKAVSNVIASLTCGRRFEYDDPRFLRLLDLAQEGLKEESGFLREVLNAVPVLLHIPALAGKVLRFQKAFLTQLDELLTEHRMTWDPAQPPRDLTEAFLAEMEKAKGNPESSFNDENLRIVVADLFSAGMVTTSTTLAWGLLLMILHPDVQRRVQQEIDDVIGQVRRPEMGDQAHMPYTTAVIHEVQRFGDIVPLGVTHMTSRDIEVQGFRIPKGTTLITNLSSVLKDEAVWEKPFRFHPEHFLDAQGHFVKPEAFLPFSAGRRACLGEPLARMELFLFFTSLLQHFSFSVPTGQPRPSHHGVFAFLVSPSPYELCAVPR

Cytochrome P450 3A4 [6] = molecular target: T3, Cytochrome P450 3A4 (Homo sapiens, UniProt P08684); assay: Inhibition of CYP3A4 (unknown origin) at 10 uM; format: ADME; outline: as §1
T3 sequence (P08684 whole entry): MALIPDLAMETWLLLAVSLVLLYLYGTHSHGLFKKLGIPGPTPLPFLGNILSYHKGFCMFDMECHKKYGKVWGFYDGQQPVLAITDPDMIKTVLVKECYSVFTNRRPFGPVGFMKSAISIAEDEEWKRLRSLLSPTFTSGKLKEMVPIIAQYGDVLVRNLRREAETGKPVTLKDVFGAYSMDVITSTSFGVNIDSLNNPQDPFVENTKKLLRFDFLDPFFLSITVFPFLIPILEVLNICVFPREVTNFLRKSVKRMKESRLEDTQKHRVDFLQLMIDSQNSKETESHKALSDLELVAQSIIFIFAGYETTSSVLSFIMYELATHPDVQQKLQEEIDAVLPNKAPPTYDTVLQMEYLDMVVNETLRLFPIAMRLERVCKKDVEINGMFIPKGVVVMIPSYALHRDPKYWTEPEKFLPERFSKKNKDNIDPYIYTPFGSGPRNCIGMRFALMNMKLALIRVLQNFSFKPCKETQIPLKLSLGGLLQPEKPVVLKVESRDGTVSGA

Cytochrome P450 2D6 [7] = molecular target: T2, Cytochrome P450 2D6; assay: Inhibition of CYP2D6 (unknown origin) at 10 uM; format: ADME; outline: as §1
Cytochrome P450 2C19 [8] = molecular target: T1, Cytochrome P450 2C19; assay: Inhibition of CYP2C19 (unknown origin); format: ADME; outline: as §1
Cytochrome P450 3A4 [9] = molecular target: T3, Cytochrome P450 3A4; assay: Inhibition of CYP3A4 (unknown origin); format: ADME
[10] = Tmax in Swiss mouse plasma at 10 mg/kg, po after 0.16 to 8 hrs by LC-MS analysis; format: ADME, organism-based
Outline: (§3)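 Single oral doses of 1, 3 and 10 mpk were given to mice in a dose-ranging study, with the 3 mpk screen run in Swiss mice. Plasma tmax, Cmax, AUC and elimination t1/2 were derived from each dose group.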

Mus musculus [11] = assay: Toxicity in Swiss mouse assessed as hyperthermia at 30 mg/kg, po bid for 5 days; format: organism-based; conditions: in vivo, 120 h
Outline: (§4)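 Swiss mice were dosed orally at 30 mpk BID for 5 consecutive days. Body weight, body temperature (hyper- or hypothermia), body coat and level of physical activity were monitored throughout.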

Mus musculus [12] = assay: Toxicity in Swiss mouse assessed as hypothermia at 30 mg/kg, po bid for 5 days; format: organism-based; conditions: in vivo, 120 h; outline: as §4
[13] = Cmax in Swiss mouse plasma at 1 mg/kg, po after 0.16 to 8 hrs by LC-MS analysis; format: ADME, organism-based; set-up: dose 1 mg/kg, route oral; outline: as §3
[14] = AUC in Swiss mouse plasma at 1 mg/kg, po after 0.16 to 8 hrs by LC-MS analysis; format: ADME, organism-based; set-up: dose 1 mg/kg, time 0.16-8 hr, route oral
[15] = Elimination half life in Swiss mouse plasma at 1 mg/kg, po after 0.16 to 8 hrs by LC-MS analysis; format: ADME, organism-based; conditions: read-out: beta t1/2 (converted)
Mus musculus [16] = assay: Toxicity in Swiss mouse assessed as changes in body coat at 30 mg/kg, po bid for 5 days; format: organism-based; conditions: in vivo, 120 h; outline: as §4
[17] = Cmax in Swiss mouse plasma at 3 mg/kg, po after 0.16 to 8 hrs by LC-MS analysis; format: ADME, organism-based; set-up: dose 3 mg/kg, route oral; outline: as §3
[18] = Elimination half life in Swiss mouse plasma at 10 mg/kg, po after 0.16 to 8 hrs by LC-MS analysis; format: ADME, organism-based; conditions: read-out: beta t1/2 (converted); outline: as §3
[19] = Tmax in Swiss mouse plasma at 3 mg/kg, po after 0.16 to 8 hrs by LC-MS analysis; format: ADME, organism-based; outline: as §3
[20] = Metabolic stability in dog liver microsomes assessed as parent compound remaining at 10 uM after 2 hrs by HPLC analysis in presence of NADPH; format: ADME, Canis lupus familiaris; conditions: read-out: Stability; outline: as §2
[21] = AUC in Swiss mouse plasma at 3 mg/kg, po after 0.16 to 8 hrs by LC-MS analysis; format: ADME, organism-based; set-up: time lower 0.16 hr, dose 3 mg/kg, time upper 8 hr, route oral; outline: as §3
Mus musculus [22] = assay: Toxicity in Swiss mouse assessed as reduced physical activity at 30 mg/kg, po bid for 5 days; format: organism-based; conditions: in vivo, 120 h; outline: as §4
[23] = Tmax in Swiss mouse plasma at 1 mg/kg, po after 0.16 to 8 hrs by LC-MS analysis; format: ADME, organism-based; outline: as §3
[24] = Elimination half life in Swiss mouse plasma at 3 mg/kg, po after 0.16 to 8 hrs by LC-MS analysis; format: ADME, organism-based; conditions: read-out: beta t1/2 (converted); outline: as §3
[25] = Cmax in Swiss mouse plasma at 10 mg/kg, po after 0.16 to 8 hrs by LC-MS analysis; format: ADME, organism-based; set-up: dose 10 mg/kg, route oral; outline: as §3
Mus musculus [26] = assay: Toxicity in Swiss mouse assessed as body weight loss at 30 mg/kg, po bid for 5 days; format: organism-based; conditions: in vivo, 120 h; outline: as §4
[27] = AUC in Swiss mouse plasma at 10 mg/kg, po after 0.16 to 8 hrs by LC-MS analysis; format: ADME, organism-based; set-up: dose 10 mg/kg, time 0.16-8 hr, route oral; outline: as §3

CN(C)C(=O)c1cccc(Nc2nc(-c3cccc4[nH]ncc34)nc(N3CCOCC3)n2)c1
IC50 [1]: 0.06 µM
EC50 (A2780): 0.8 µM

Nc1nc(-c2cccc(O)c2)nc(N2CCOCC2)n1
IC50 [1]: 0.68 µM

CN(C)C(=O)CNc1nc(-c2cncc(O)c2)nc(N2CCOCC2)n1
IC50 [1]: 1.6 µM

NC(=O)c1cccc(Nc2nc(-c3cccc4[nH]ncc34)nc(N3CCOCC3)n2)c1
IC50 [1]: 0.08 µM
EC50 (A2780): 0.82 µM

COc1cccc(-c2nc(NCC(=O)O)nc(N3CCOCC3)n2)c1
IC50 [1]: > 20 µM

CN(C)C(=O)CNc1nc(-c2cccc(O)c2)nc(N2CCOCC2)n1
IC50 [1]: 0.54 µM

c1ccc(Nc2nc(-c3cccc4[nH]ncc34)nc(N3CCOCC3)n2)cc1
IC50 [1]: 0.8 µM
EC50 (A2780): 3.69 µM

CN(C)C(=O)N1CCC(Oc2nc(-c3cccc4[nH]ncc34)nc(N3CCOCC3)n2)CC1
inhibition (INH) (Cytochrome P450 2C19 [2]): Not Active
IC50 [1]: 0.06 µM
remaining at 2 h, 10 µM [3]: 24.8%
remaining at 2 h, 10 µM [4]: 80.7%
IC50 (Cytochrome P450 2D6 [5]): > 10 µM
EC50 (A2780): 0.72 µM
inhibition (INH) (Cytochrome P450 3A4 [6]): Not Active
inhibition (INH) (Cytochrome P450 2D6 [7]): Not Active
IC50 (Cytochrome P450 2C19 [8]): > 10 µM
IC50 (Cytochrome P450 3A4 [9]): > 15 µM

CN(C)C(=O)c1cc(Oc2nc(-c3cccc4[nH]ncc34)nc(N3CCOCC3)n2)cs1
IC50 [1]: 0.1 µM
EC50 (A2780): 1.4 µM

CN(C)C(=O)CCNc1nc(-c2cccc3[nH]ncc23)nc(N2CCOCC2)n1
IC50 [1]: 0.6 µM
EC50 (A2780): 6.38 µM

CN(CC(=O)O)c1nc(-c2cccc(O)c2)nc(N2CCOCC2)n1
IC50 [1]: 10 µM

O=C1CCN(c2nc(-c3cccc4[nH]ncc34)nc(N3CCOCC3)n2)CCN1
IC50 [1]: 0.2 µM
EC50 (A2780): 2.64 µM

O=C1CN(c2nc(-c3cccc4[nH]ncc34)nc(N3CCOCC3)n2)CCN1
IC50 [1]: 0.4 µM
EC50 (A2780): 3.97 µM

CNc1cccc(Nc2nc(-c3cccc4[nH]ncc34)nc(N3CCOCC3)n2)c1
EC50 (A2780): 0.85 µM

CS(=O)(=O)N1CCN(C(=O)CNc2nc(-c3cccc(O)c3)nc(N3CCOCC3)n2)CC1
IC50 [1]: 1.06 µM

CN(C)C(=O)c1sccc1Nc1nc(-c2cccc3[nH]ncc23)nc(N2CCOCC2)n1
IC50 [1]: 0.2 µM
EC50 (A2780): 1.9 µM

CN(C)C(=O)CNc1nc(-c2cccc3c2CCC3O)nc(N2CCOCC2)n1 (stereo unspecified)
IC50 [1]: > 20 µM

NC(=O)c1cccc(Oc2nc(-c3cccc4[nH]ncc34)nc(N3CCOCC3)n2)c1
IC50 [1]: 0.27 µM
EC50 (A2780): 3.22 µM

Nc1cccc(-c2nc(NCC(=O)O)nc(N3CCOCC3)n2)c1
IC50 [1]: > 10 µM

CN(C)C(=O)c1ccc(Oc2nc(-c3cccc4[nH]ncc34)nc(N3CCOCC3)n2)cc1
Tmax [10]: 2.33 h
Activity (Mus musculus [11]): Non-toxic
Activity (Mus musculus [12]): Non-toxic
inhibition (INH) (Cytochrome P450 2C19 [2]): Not Active
IC50 [1]: 0.06 µM
Cmax [13]: 360 nM
AUC [14]: 2.12 µM·h
remaining at 2 h, 10 µM [3]: 45.6%
half-life [15]: 6.93 h
remaining at 2 h, 10 µM [4]: 101%
Activity (Mus musculus [16]): Non-toxic
IC50 (Cytochrome P450 2D6 [5]): > 10 µM
Cmax [17]: 1240 nM
half-life [18]: 6.87 h
EC50 (A2780): 0.52 µM
Tmax [19]: 1 h
remaining at 2 h, 10 µM [20]: 83.8%
inhibition (INH) (Cytochrome P450 3A4 [6]): Not Active
AUC [21]: 5.25 µM·h
Activity (Mus musculus [22]): Non-toxic
Tmax [23]: 1 h
inhibition (INH) (Cytochrome P450 2D6 [7]): Not Active
half-life [24]: 4.86 h
Cmax [25]: 1800 nM
IC50 (Cytochrome P450 2C19 [8]): > 10 µM
Activity (Mus musculus [26]): Non-toxic
IC50 (Cytochrome P450 3A4 [9]): > 15 µM
AUC [27]: 9.79 µM·h

CN(C)C(=O)[C@H]1CC[C@H](Oc2nc(-c3cccc4[nH]ncc34)nc(N3CCOCC3)n2)CC1
inhibition (INH) (Cytochrome P450 2C19 [2]): Not Active
IC50 [1]: 0.06 µM
remaining at 2 h, 10 µM [3]: 27.3%
remaining at 2 h, 10 µM [4]: 99%
IC50 (Cytochrome P450 2D6 [5]): > 10 µM
EC50 (A2780): 0.68 µM
inhibition (INH) (Cytochrome P450 3A4 [6]): Not Active
inhibition (INH) (Cytochrome P450 2D6 [7]): Not Active
IC50 (Cytochrome P450 2C19 [8]): > 10 µM
IC50 (Cytochrome P450 3A4 [9]): > 15 µM

CN(C)C(=O)CNc1nc(-c2cccc(C(N)=O)c2)nc(N2CCOCC2)n1
IC50 [1]: > 20 µM

COC(=O)CNc1nc(-c2cccc(O)c2)nc(N2CCOCC2)n1
IC50 [1]: 1.18 µM

CN(C)C(=O)CNc1nc(-c2cccc3[nH]ncc23)nc(N2CCOCC2)n1
IC50 [1]: 1.1 µM

O=C(O)CNc1nc(-c2ccccc2)nc(N2CCOCC2)n1
IC50 [1]: > 20 µM

CNC(=O)CNc1nc(-c2cccc(O)c2)nc(N2CCOCC2)n1
IC50 [1]: 0.73 µM

NC(=O)CNc1nc(-c2cccc(O)c2)nc(N2CCOCC2)n1
IC50 [1]: 0.74 µM
